Measured values published in ChEMBL document CHEMBL5370575, “Probing the Cytotoxic Signaling Induced by Eupenifeldin in Ovarian Cancer Models” (J Nat Prod, 2023).
Activity calls are given as the source filed them. The rule behind the calls is not given here.

Columns and labels:
OVCAR-5 [1] = experiment: Cytostatic activity against human OVCAR-5 cells assessed as […] in colony formation at 10 nM incubated for 8 hrs measured after 2 weeks by crystal violet staining based analysis; format: functional, cell-based; settings: time 344.0 hrs
Method in brief: (§1)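 Seeded at 200 cells per dish, attached overnight, exposed 8 h to 10 nM (DMSO vehicle 0.1%), then grown 15 days in untreated growth medium. Colonies fixed with 4% paraformaldehyde, stained with 0.05% crystal violet, counted and normalised to vehicle. Mean ± SEM, three biological replicates, one-way ANOVA with Dunnett's test.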

OVCAR-5 [2] = experiment: Cytotoxicity against human OVCAR-5 cells assessed as inhibition of cell growth for 72 hrs by CellTiter-Blue cell viability assay; format: functional, cell-based; settings: OVCAR-5, 72 h
Method in brief: (§2)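 5000 cells seeded in triplicate, attached overnight, then exposed for 72 h to serial concentrations in DMSO vehicle (0.05%). Viability was read by fluorometric CellTiter-Blue. IC50 in nM comes from dose–response curves relative to DMSO control. Media: OVCAR3 in RPMI1640, OVCAR5/OVCAR8 in DMEM, hFT33 in DMEM-Ham's F12 50/50, all with 10% FBS. Data are mean ± SEM, three biological replicates.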

OVCAR-3 [3] = experiment: Cytotoxicity against human OVCAR-3 cells assessed as inhibition of cell growth for 72 hrs by CellTiter-Blue cell viability assay; format: functional, cell-based; settings: OVCAR-3, 72 h; method in brief: as §2
[4] = Cytotoxicity against human FT33 cells assessed as inhibition of cell growth for 72 hrs by CellTiter-Blue cell viability assay; format: toxicity, cell-based; method in brief: as §2
OVCAR-3 [5] = experiment: Cytostatic activity against human OVCAR-3 cells assessed as […] in colony formation at 10 nM incubated for 8 hrs measured after 2 weeks by crystal violet staining based analysis; format: functional, cell-based; settings: time 344.0 hrs; method in brief: as §1
OVCAR-8 [6] = experiment: Cytostatic activity against human OVCAR-8 cells assessed as […] in colony formation at 10 nM incubated for 8 hrs measured after 2 weeks by crystal violet staining based analysis; format: functional, cell-based; settings: time 344.0 hrs; method in brief: as §1
OVCAR-8 [7] = experiment: Cytotoxicity against human OVCAR-8 cells assessed as inhibition of cell growth for 72 hrs by CellTiter-Blue cell viability assay; format: functional, cell-based; settings: OVCAR-8, 72 h; method in brief: as §2

## CC(=O)O[C@H]1C(=O)[C@@]2(C)[C@H]([C@H](OC(=O)c3ccccc3)[C@]3(O)C[C@H](OC(=O)[C@H](O)[C@@H](NC(=O)c4ccccc4)c4ccccc4)C(C)=C1C3(C)C)[C@]1(OC(C)=O)CO[C@@H]1C[C@@H]2O [PACLITAXEL]
OVCAR-5 [1]
  Activity: Active
OVCAR-5 [2]
  IC50: 3.6 nM
OVCAR-3 [3]
  IC50: 2.6 nM
[4]
  IC50 at 72 h: 11 nM
OVCAR-3 [5]
  Activity: Active
OVCAR-8 [6]
  Activity: Active
OVCAR-8 [7]
  IC50: 6.5 nM
